Assay results taken from ChEMBL document CHEMBL2157878, “In vitro cellular uptake and dimerization of signal transducer and activator of transcription-3 (STAT3) identify the photosensitizing and imaging-potential of isomeric photosensitizers derived from chlorophyll-a and bacteriochlorophyll-a” (J Med Chem, 2011).

Tests used:
Mus musculus [1] = experiment: Drug uptake in mouse Colon 26 cells xenografted iv dosed BALB/c mouse after 24 hrs by PET imaging; type: ADME, organism-based; conditions: in vivo
Outline: (§1)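 Colon26 tumors grown subcutaneously in BALB/c mice. ¹²⁴I-labeled photosensitizer given into the tail vein at 52–122 μCi. Under isoflurane/oxygen anesthesia, animals were scanned prone on a microPET for 30 min at 24, 48 and 72 h post-injection. Tumor uptake was estimated by region-of-interest calculations.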

Mus musculus [2] = experiment: Drug uptake in mouse Colon 26 cells xenografted iv dosed BALB/c mouse after 48 hrs by PET imaging; type: ADME, organism-based; conditions: in vivo; outline: as §1
Mus musculus [3] = experiment: Drug uptake in mouse Colon 26 cells xenografted iv dosed BALB/c mouse after 72 hrs by PET imaging; type: ADME, organism-based; conditions: in vivo; outline: as §1
Liver [4] = experiment: Drug uptake in parenterally dosed BALB/c mouse liver xenografted with mouse Colon 26 cells after 72 hrs by PET analysis; type: ADME, organism-based; conditions: in vivo
Outline: (§2)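 Tumor-bearing BALB/c mice (Colon26, subcutaneous) received ¹²⁴I-labeled photosensitizer via the tail vein at 15–50 μCi. Three mice per time point were sacrificed at 24, 48 and 72 h. Organs were removed, weighed and counted in a γ-well counter. Uptake was expressed as %ID/g tissue.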

Spleen [5] = experiment: Drug uptake in parenterally dosed BALB/c mouse spleen xenografted with mouse Colon 26 cells after 72 hrs by PET analysis; type: ADME, organism-based; conditions: in vivo; outline: as §2
Intestine = experiment: Drug uptake in parenterally dosed BALB/c mouse intestine xenografted with mouse Colon 26 cells after 72 hrs by PET analysis; type: ADME, organism-based; conditions: in vivo, other; outline: as §2
Blood [6] = experiment: Drug uptake in BALB/c mouse blood xenografted with mouse Colon 26 cells at 100 uCi administered parenterally after 24 hrs by PET analysis; type: ADME, tissue-based; conditions: in vivo, other
Outline: (§3)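 ¹²⁴I-labelled PS given by tail vein to BALB/c mice bearing Colon26 tumours (100 μCi per figure legend). Three mice per time point killed at 24, 48 and 72 h. Tumour, organs and blood weighed and counted in a γ-well counter. Uptake expressed as %ID/g.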

Muscle tissue [7] = experiment: Drug uptake in BALB/c mouse muscle xenografted with mouse Colon 26 cells at 100 uCi administered parenterally after 24 hrs by PET analysis; type: ADME, tissue-based; conditions: in vivo, other; outline: as §3
Spleen [8] = experiment: Drug uptake in BALB/c mouse spleen xenografted with mouse Colon 26 cells at 100 uCi administered parenterally after 24 hrs by PET analysis; type: ADME, tissue-based; conditions: in vivo, other; outline: as §3
Kidney [9] = experiment: Drug uptake in BALB/c mouse kidney xenografted with mouse Colon 26 cells at 100 uCi administered parenterally after 24 hrs by PET analysis; type: ADME, tissue-based; conditions: in vivo, other; outline: as §3
Lung [10] = experiment: Drug uptake in BALB/c mouse lungs xenografted with mouse Colon 26 cells at 100 uCi administered parenterally after 24 hrs by PET analysis; type: ADME, tissue-based; conditions: in vivo, other; outline: as §3
Heart [11] = experiment: Drug uptake in BALB/c mouse heart xenografted with mouse Colon 26 cells at 100 uCi administered parenterally after 24 hrs by PET analysis; type: ADME, tissue-based; conditions: in vivo, other; outline: as §3
Liver [12] = experiment: Drug uptake in BALB/c mouse liver xenografted with mouse Colon 26 cells at 100 uCi administered parenterally after 24 hrs by PET analysis; type: ADME, tissue-based; conditions: in vivo, other; outline: as §3
[13] = Drug uptake in BALB/c mouse gut xenografted with mouse Colon 26 cells at 100 uCi administered parenterally after 24 hrs by PET analysis; type: ADME, cell-based; conditions: in vivo, other
Stomach [14] = experiment: Drug uptake in BALB/c mouse stomach xenografted with mouse Colon 26 cells at 100 uCi administered parenterally after 24 hrs by PET analysis; type: ADME, tissue-based; conditions: in vivo, other; outline: as §3
[15] = Drug uptake in mouse Colon 26 cells implanted BALB/c mouse tumor at 100 uCi administered parenterally after 24 hrs by gamma counting; type: ADME, Neoplasm; conditions: in vivo, other; outline: as §3
Blood [16] = experiment: Drug uptake in BALB/c mouse blood xenografted with mouse Colon 26 cells at 100 uCi administered parenterally after 48 hrs by PET analysis; type: ADME, tissue-based; conditions: in vivo, other; outline: as §3
Muscle tissue [17] = experiment: Drug uptake in BALB/c mouse muscle xenografted with mouse Colon 26 cells at 100 uCi administered parenterally after 48 hrs by PET analysis; type: ADME, tissue-based; conditions: in vivo, other; outline: as §3
Spleen [18] = experiment: Drug uptake in BALB/c mouse spleen xenografted with mouse Colon 26 cells at 100 uCi administered parenterally after 48 hrs by PET analysis; type: ADME, tissue-based; conditions: in vivo; outline: as §3
Kidney [19] = experiment: Drug uptake in BALB/c mouse kidney xenografted with mouse Colon 26 cells at 100 uCi administered parenterally after 48 hrs by PET analysis; type: ADME, tissue-based; conditions: in vivo, other; outline: as §3
Lung [20] = experiment: Drug uptake in BALB/c mouse lungs xenografted with mouse Colon 26 cells at 100 uCi administered parenterally after 48 hrs by PET analysis; type: ADME, tissue-based; conditions: in vivo, other; outline: as §3
Heart [21] = experiment: Drug uptake in BALB/c mouse heart xenografted with mouse Colon 26 cells at 100 uCi administered parenterally after 48 hrs by PET analysis; type: ADME, tissue-based; conditions: in vivo, other; outline: as §3
Liver [22] = experiment: Drug uptake in BALB/c mouse liver xenografted with mouse Colon 26 cells at 100 uCi administered parenterally after 48 hrs […]; type: ADME, tissue-based; conditions: in vivo; outline: as §3
[23] = Drug uptake in BALB/c mouse gut xenografted with mouse Colon 26 cells at 100 uCi administered parenterally after 48 hrs by PET analysis; type: ADME, cell-based; conditions: in vivo, other; outline: as §3
Stomach [24] = experiment: Drug uptake in BALB/c mouse stomach xenografted with mouse Colon 26 cells at 100 uCi administered parenterally after 48 hrs by PET analysis; type: ADME, tissue-based; conditions: in vivo, other; outline: as §3
[25] = Drug uptake in mouse Colon 26 cells implanted subcutaneously in BALB/c mouse tumor at 100 uCi administered parenterally after 48 hrs by gamma counting; type: ADME, Neoplasm; conditions: in vivo, sc; outline: as §3
Blood [26] = experiment: Drug uptake in BALB/c mouse blood xenografted with mouse Colon 26 cells at 100 uCi administered parenterally after 72 hrs by PET analysis; type: ADME, tissue-based; conditions: in vivo, other; outline: as §3
Muscle tissue [27] = experiment: Drug uptake in BALB/c mouse muscle xenografted with mouse Colon 26 cells at 100 uCi administered parenterally after 72 hrs by PET analysis; type: ADME, tissue-based; conditions: in vivo, other; outline: as §3
Spleen [28] = experiment: Drug uptake in BALB/c mouse spleen xenografted with mouse Colon 26 cells at 100 uCi administered parenterally after 72 hrs by PET analysis; type: ADME, tissue-based; conditions: in vivo, other; outline: as §3
Kidney [29] = experiment: Drug uptake in BALB/c mouse kidney xenografted with mouse Colon 26 cells at 100 uCi administered parenterally after 72 hrs by PET analysis; type: ADME, tissue-based; conditions: in vivo, other; outline: as §3
Lung [30] = experiment: Drug uptake in BALB/c mouse lungs xenografted with mouse Colon 26 cells at 100 uCi administered parenterally after 72 hrs by PET analysis; type: ADME, tissue-based; conditions: in vivo, other; outline: as §3
Heart [31] = experiment: Drug uptake in BALB/c mouse heart xenografted with mouse Colon 26 cells at 100 uCi administered parenterally after 72 hrs by PET analysis; type: ADME, tissue-based; conditions: in vivo, other; outline: as §3
Liver [32] = experiment: Drug uptake in BALB/c mouse liver xenografted with mouse Colon 26 cells at 100 uCi administered parenterally after 72 hrs by PET analysis; type: ADME, tissue-based; conditions: in vivo, other; outline: as §3
[33] = Drug uptake in BALB/c mouse gut xenografted with mouse Colon 26 cells at 100 uCi administered parenterally after 72 hrs by PET analysis; type: ADME, cell-based; conditions: in vivo, other; outline: as §3
Stomach [34] = experiment: Drug uptake in BALB/c mouse stomach xenografted with mouse Colon 26 cells at 100 uCi administered parenterally after 72 hrs by PET analysis; type: ADME, tissue-based; conditions: in vivo; outline: as §3
[35] = Drug uptake in mouse Colon 26 cells implanted subcutaneously in BALB/c mouse tumor at 100 uCi administered parenterally after 72 hrs by gamma counting; type: ADME, Neoplasm; conditions: in vivo, sc; outline: as §3

Measured: Drug uptake

CC[C@H]1c2cc3[nH]c4c(c5nc(cc6[nH]c(cc(n2)[C@@H]1C)c(C(C)OCc1cccc([124I])c1)c6C)C(C)=C5CCC(=O)O)CC(=O)c4c3C (stereo partly drawn)
Active: Mus musculus [1] | Mus musculus [2] | Mus musculus [3] | Liver [4] | Spleen [5] | Intestine

CCC1=C(C)c2cc3[nH]c(cc4nc(c5c6[nH]c(cc1n2)c(C)c6C(=O)C5)C(CCC(=O)OC)[C@@H]4C)c(C)c3C(C)OCc1cccc([124I])c1 (stereo partly drawn)
Active: Mus musculus [1] | Mus musculus [2] | Mus musculus [3] | Blood [6] | Muscle tissue [7] | Spleen [8] | Kidney [9] | Lung [10] | Heart [11] | Liver [12] | [13] | Stomach [14] | [15] | Blood [16] | Muscle tissue [17] | Spleen [18] | Kidney [19] | Lung [20] | Heart [21] | Liver [22] | [23] | Stomach [24] | [25] | Blood [26] | Muscle tissue [27] | Spleen [28] | Kidney [29] | Lung [30] | Heart [31] | Liver [32] | [33] | Stomach [34] | [35]

CC[C@H]1c2cc3[nH]c4c(c5nc(cc6[nH]c(cc(n2)[C@@H]1C)c(C(C)OCc1cccc([124I])c1)c6C)C(C)=C5CCC(=O)OC)CC(=O)c4c3C (stereo partly drawn)
Active: Mus musculus [1] | Mus musculus [2] | Mus musculus [3]

CCC1=C(C)c2cc3[nH]c(cc4nc(c5c6[nH]c(cc1n2)c(C)c6C(=O)C5)C(CCC(=O)O)[C@@H]4C)c(C)c3C(C)OCc1cccc([124I])c1 (stereo partly drawn)
Active: Mus musculus [1] | Mus musculus [2] | Mus musculus [3] | Liver [4] | Spleen [5] | Intestine | Blood [6] | Muscle tissue [7] | Spleen [8] | Kidney [9] | Lung [10] | Heart [11] | Liver [12] | [13] | Stomach [14] | [15] | Blood [16] | Muscle tissue [17] | Spleen [18] | Kidney [19] | Lung [20] | Heart [21] | Liver [22] | [23] | Stomach [24] | [25] | Blood [26] | Muscle tissue [27] | Spleen [28] | Kidney [29] | Lung [30] | Heart [31] | Liver [32] | [33] | Stomach [34] | [35]
